# In ChEMBL document CHEMBL1649547, “Telavancin disrupts the functional integrity of the bacterial membrane through targeted interaction with the cell wall precursor lipid II” (Antimicrob Agents Chemother, 2009):
# Activity calls are given as the source filed them. The rule behind the calls is not given here.
# What was measured:
# Staphylococcus aureus [1] = assay: Antibacterial activity against vancomycin-intermediate Staphylococcus aureus ATCC 700699; format: functional
# In short: (§1)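 MIC determined with commercially manufactured dry-form panels; the organisms were grown in cation-adjusted Mueller-Hinton II broth.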
# Staphylococcus aureus [2] = assay: Antibacterial activity against Staphylococcus aureus assessed as induction of bacterial cell lysis at 8 to 32 ug/ml by turbidity assay; format: functional, organism-based
# In short: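 S. aureus ATCC 33591 was grown in cation-adjusted MHB to early exponential phase (A625 = 0.3). 5-ml aliquots received compound at the final concentration and were incubated in a shaking 37°C water bath. Lysis was followed by turbidity. Cells were also imaged by microscopy at 0, 2 and 6 h, scoring at least 30 cells per condition. Lysostaphin served as the lysis control. Means ± SD of three independent experiments.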
# Staphylococcus aureus [3] = assay: Antibacterial activity against Staphylococcus aureus assessed as induction of bacterial membrane depolarization by flow cytometry; format: functional, organism-based
# In short: (§2)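 S. aureus ATCC 29213 grown in MHB at 37°C to A625 = 0.3, diluted to 10^6 CFU/ml in MHB. Compound added to 5 ml aliquots, shaking water bath at 37°C, usually 90 min endpoint. Samples mixed 1:1 with DiOC2(3) (final 30 µM) and stained 5 min. Flow cytometry of 5,000 events, red/green ratio; depolarized gate set from CCCP. IC50 from four-parameter sigmoidal fit.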
# Staphylococcus aureus [4] = assay: Antibacterial activity against daptomycin-nonsusceptible Staphylococcus aureus MED2034; format: functional; in short: as §1
# Staphylococcus aureus [5] = assay: Antibacterial activity against Staphylococcus aureus assessed as induction of bacterial membrane depolarization at 8 ug/ml by flow cytometry; format: functional
# In short: (§3)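 Membrane potential was measured with DiOC2(3) flow cytometry. Early-exponential cultures (A625 = 0.3) in cation-adjusted MHB were diluted to 106 CFU/ml and dosed in 5-ml aliquots at 37°C with shaking. Samples were stained 5 min with 30 µM DiOC2(3) (final). 5,000 events per sample were collected. The red/green fluorescence ratio was gated against a CCCP-depolarized population. The endpoint was 90 min unless noted.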
# Staphylococcus aureus [6] = assay: Antibacterial activity against Staphylococcus aureus; format: functional; in short: as §1
# Staphylococcus aureus [7] = assay: Antibacterial activity against heterogeneous vancomycin-intermediate Staphylococcus aureus ATCC 700698 assessed as induction of bacterial membrane depolarization at 32 ug/ml by flow cytometry; format: functional
# In short: (§4)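 Strains with resistance phenotypes tested in the DiOC2(3) flow-cytometric depolarization assay. Cells at 10^6 CFU/ml in MHB at 37°C, dye final 30 µM, 5 min stain, 5,000 events, red/green ratio. Percent depolarization followed over time.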
# Staphylococcus aureus [8] = assay: Antibacterial activity against Staphylococcus aureus in presence of 5 mM D-Ala-D-Ala; format: functional
# Staphylococcus aureus [9] = assay: Antibacterial activity against vancomycin-intermediate Staphylococcus aureus ATCC 700699 assessed as induction of bacterial membrane depolarization at 32 ug/ml by flow cytometry; format: functional; in short: as §4
# Staphylococcus aureus [10] = assay: Antibacterial activity against methicillin-resistant Staphylococcus aureus ATCC 33591; format: functional; in short: as §1
# Staphylococcus aureus [11] = assay: Antibacterial activity against heterogeneous vancomycin-intermediate Staphylococcus aureus ATCC 700698; format: functional
# Staphylococcus aureus [12] = assay: Antibacterial activity against Staphylococcus aureus assessed as induction of bacterial cell lysis at 8 to 32 ug/ml by spectrophotometry; format: functional, organism-based
# In short: (§5)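 S. aureus ATCC 33591 grown in MHB to early exponential phase (A625 = 0.3). 5 ml aliquots treated at final concentration, shaking water bath at 37°C. Turbidity read by spectrophotometer. Lysis also scored by microscopy: intact cells dark, lysed cells transparent; imaged at 0, 2 and 6 h, at least 30 cells per condition. Lysostaphin as lysis control. Three independent experiments.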
# Staphylococcus aureus [13] = assay: Antibacterial activity against Staphylococcus aureus grown in MHB medium assessed as induction of bacterial membrane depolarization at 2 to 32 ug/ml by flow cytometry; format: functional, organism-based
# In short: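 MHB-grown S. aureus either kept in MHB or washed and resuspended in cation-containing PBS, then equilibrated 10 min at 37°C before telavancin 2–32 µg/ml. Time course of depolarization measured by DiOC2(3) flow cytometry (final 30 µM, 5 min stain, red/green ratio). Three independent experiments.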
# Staphylococcus aureus [14] = assay: Antibacterial activity against Staphylococcus aureus assessed as bacterial count at 8 to 32 ug/ml by turbidity assay; format: functional; in short: as §5
# Staphylococcus aureus [15] = assay: Antibacterial activity against Staphylococcus aureus assessed as induction of bacterial membrane depolarization at 8 ug/ml by flow cytometry in presence of 0.05 mM D-Ala-D-Ala; format: functional
# In short: (§6)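 S. aureus at 10^6 CFU/ml in MHB at 37°C. dKAA tripeptide (0.05, 0.5 or 5 mM) added before telavancin (8 or 32 µg/ml), 60 min reading. DiOC2(3) staining (final 30 µM, 5 min), flow cytometry of 5,000 events, red/green fluorescence ratio; depolarized gate defined with CCCP-treated cells.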
# Staphylococcus aureus [16] = assay: Antibacterial activity against Staphylococcus aureus assessed as induction of bacterial membrane depolarization at 8 ug/ml by flow cytometry in presence of 0.5 mM D-Ala-D-Ala; format: functional; in short: as §6
# Staphylococcus aureus [17] = assay: Antibacterial activity against daptomycin-nonsusceptible Staphylococcus aureus MED2034 assessed as induction of bacterial membrane depolarization at 32 ug/ml by flow cytometry; format: functional; in short: as §3
# Staphylococcus aureus [18] = assay: Antibacterial activity against Staphylococcus aureus assessed as induction of bacterial membrane depolarization at 32 ug/ml by flow cytometry in presence of 5 mM D-Ala-D-Ala; format: functional; in short: as §6
# Staphylococcus aureus [19] = assay: Antibacterial activity against Staphylococcus aureus assessed as change in cellular membrane integrity at 8 to 32 ug/ml up to 6 hrs by spectrophotometry; format: functional, organism-based; in short: as §5
# Staphylococcus aureus [20] = assay: Inhibition of bacterial cell wall precursor lipid 2 synthesis in Staphylococcus aureus assessed as induction of membrane depolarization at 32 ug/ml by flow cytometry in presence of bacitracin; format: functional; parameters: scale not given: the % may be the effect or the level left
# In short: (§7)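 Cells then exposed to telavancin 32 µg/ml for 15 min (nisin 2 µg/ml, 5 min). DiOC2(3) flow cytometry. Percent depolarization expressed relative to samples without pretreatment.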
# Staphylococcus aureus [21] = assay: Antibacterial activity against Staphylococcus aureus assessed as induction of bacterial membrane depolarization at 32 ug/ml by flow cytometry; format: functional; in short: as §2
# Staphylococcus aureus [22] = assay: Antibacterial activity against Staphylococcus aureus assessed as induction of bacterial membrane depolarization at 8 ug/ml by flow cytometry in presence of 5 mM D-Ala-D-Ala; format: functional; in short: as §6
# Staphylococcus aureus [23] = assay: Antibacterial activity against Staphylococcus aureus in presence of 0.5 mM D-Ala-D-Ala; format: functional
# Staphylococcus aureus [24] = assay: Antibacterial activity against Staphylococcus aureus in presence of 0.05 mM D-Ala-D-Ala; format: functional
# Staphylococcus aureus [25] = assay: Inhibition of bacterial cell wall precursor lipid 2 synthesis in Staphylococcus aureus assessed as induction of membrane depolarization at 32 ug/ml by flow cytometry in presence of fosfomycin; format: functional; parameters: scale not given: the % may be the effect or the level left; in short: as §7
# Staphylococcus aureus [26] = assay: Antibacterial activity against Staphylococcus aureus assessed as induction of bacterial membrane depolarization at 32 ug/ml by flow cytometry in presence of 0.5 mM D-Ala-D-Ala; format: functional; in short: as §6
# Staphylococcus aureus [27] = assay: Inhibition of bacterial cell wall precursor lipid 2 synthesis in Staphylococcus aureus assessed as induction of membrane depolarization at 32 ug/ml by flow cytometry in presence of D-cycloserine; format: functional; parameters: scale not given: the % may be the effect or the level left; in short: as §7
# Cell membrane = assay: Binding affinity to cell membrane of Staphylococcus aureus grown in MHB medium at 8 ug/ml by scintillation counting relative to control
# In short: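 S. aureus at 10^8 CFU/ml in MHB or PBS at 37°C, exposed to [14C]telavancin 8 µg/ml over 2 h. At each time point, cells collected on 0.2-µm filter plate, dried overnight at 37°C, and scintillation counted. Three independent experiments.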
# Staphylococcus aureus [28] = assay: Antibacterial activity against Staphylococcus aureus assessed as induction of bacterial membrane depolarization at 32 ug/ml by flow cytometry in presence of 0.05 mM D-Ala-D-Ala; format: functional; in short: as §6
smiles,measurement,setting,value
CN[C@H](CC(C)C)C(=O)N[C@H]1C(=O)N[C@@H](CC(N)=O)C(=O)N[C@H]2C(=O)N[C@H]3C(=O)N[C@H](C(=O)N[C@H](C(=O)O)c4cc(O)cc(O)c4-c4cc3ccc4O)[C@H](O)c3ccc(c(Cl)c3)Oc3cc2cc(c3O[C@@H]2O[C@H](CO)[C@@H](O)[C@H](O)[C@H]2O[C@H]2C[C@](C)(N)[C@H](O)[C@H](C)O2)Oc2ccc(cc2Cl)[C@H]1O [VANCOMYCIN],MIC,Staphylococcus aureus [1],8 µg/mL
same,Activity,Staphylococcus aureus [2],inactive
same,IC50,Staphylococcus aureus [3],> 96 µg/mL
CCCCCCCCCC(=O)N[C@@H](Cc1c[nH]c2ccccc12)C(=O)N[C@H](CC(N)=O)C(=O)N[C@@H](CC(=O)O)C(=O)N[C@@H]1C(=O)NCC(=O)N[C@@H](CCCN)C(=O)N[C@@H](CC(=O)O)C(=O)N[C@H](C)C(=O)N[C@@H](CC(=O)O)C(=O)NCC(=O)N[C@H](CO)C(=O)N[C@@H]([C@H](C)CC(=O)O)C(=O)N[C@@H](CC(=O)c2ccccc2N)C(=O)O[C@@H]1C,MIC,Staphylococcus aureus [4],4 µg/mL
CCCCCCCCCCNCCN[C@@]1(C)C[C@H](O[C@H]2[C@H](Oc3c4cc5cc3Oc3ccc(cc3Cl)[C@H](O)[C@@H](NC(=O)O)C(=O)N[C@@H](CC(N)=O)C(=O)N[C@H]5C(=O)N[C@H]3C(=O)N[C@H](C(=O)N[C@H](C(=O)O)c5cc(O)c(CNCP(=O)(O)O)c(O)c5-c5cc3ccc5O)[C@H](O)c3ccc(c(Cl)c3)O4)O[C@H](CO)[C@@H](O)[C@@H]2O)O[C@@H](C)[C@H]1O,Activity,Staphylococcus aureus [5],35%
same,MIC,Staphylococcus aureus [6],8 µg/mL
CCCCCCCCCCNCCN[C@@]1(C)C[C@H](O[C@H]2[C@H](Oc3c4cc5cc3Oc3ccc(cc3Cl)[C@@H](O)[C@@H](NC(=O)[C@@H](CC(C)C)NC)C(=O)N[C@@H](CC(N)=O)C(=O)N[C@H]5C(=O)N[C@H]3C(=O)N[C@H](C(=O)N[C@H](C(=O)O)c5cc(O)c(CNCP(=O)(O)O)c(O)c5-c5cc3ccc5O)[C@H](O)c3ccc(c(Cl)c3)O4)O[C@H](CO)[C@@H](O)[C@@H]2O)O[C@@H](C)[C@H]1O [TELAVANCIN],Activity,Staphylococcus aureus [7],78%
same,MIC,Staphylococcus aureus [8],4 µg/mL
same,MIC,Staphylococcus aureus [1],0.5 µg/mL
same,Activity,Staphylococcus aureus [9],61%
same,MIC,Staphylococcus aureus [10],≤ 0.5 µg/mL
same,MIC,Staphylococcus aureus [11],≤ 0.5 µg/mL
same,Activity,Staphylococcus aureus [12],inactive
same,Activity,Staphylococcus aureus [13],Active
same,log10CFU/ml,Staphylococcus aureus [14],3
same,Activity,Staphylococcus aureus [15],33%
same,Activity,Staphylococcus aureus [16],17%
same,MIC,Staphylococcus aureus [4],≤ 0.5 µg/mL
same,Activity,Staphylococcus aureus [17],77%
same,Activity,Staphylococcus aureus [5],49%
same,Activity,Staphylococcus aureus [3],Dose-dependent effect
same,IC50,Staphylococcus aureus [3],3.6 µg/mL
same,Activity,Staphylococcus aureus [18],14%
same,Activity,Staphylococcus aureus [19],inactive
same,Activity,Staphylococcus aureus [20],27%
same,Activity,Staphylococcus aureus [21],94%
same,Activity,Staphylococcus aureus [22],7%
same,MIC,Staphylococcus aureus [23],1 µg/mL
same,MIC,Staphylococcus aureus [24],0.5 µg/mL
same,MIC,Staphylococcus aureus [6],0.25 µg/mL
same,Activity,Staphylococcus aureus [25],29%
same,Activity,Staphylococcus aureus [26],19%
same,Activity,Staphylococcus aureus [27],38%
same,fold change (FC),Cell membrane,2.8
same,Activity,Staphylococcus aureus [28],68%
CCCCCCCCCCO [DECANOL],Activity,Staphylococcus aureus [13],Active
same,MIC,Staphylococcus aureus [6],128 µg/mL
